Assays:
Vero = experiment: (§1) Cytotoxicity against African green monkey Vero cells assessed as reduction in cell viability by neutral red dye based colorimetric analysis; details: chlorocebus sabaeus, vero
Method in brief: (§2)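 Vero monolayers are grown in DMEM with 5% FBS, gentamicin and amphotericin B, and assayed in the same medium with 2% serum. Each compound is tested as 8 three-fold dilutions, starting at 1, 10 or 100 µg/ml, added before 1000 pfu/well virus. After 4 days, neutral red is added for 1.5 h, cells are washed and lysed, and OD is read. CC50 and IC50 are derived from OD values.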

[1] = test system: p37 (Cowpox virus Grishak); experiment: Selectivity index, ratio of CC50 for African green monkey Vero cells to IC50 for inhibition of p37 in Cowpox virus Grishak infected in African green monkey Vero cells; assay type: toxicity; details: read-out: Ratio CC50/IC50
[2] = test system: p37 (Ectromelia virus K1); experiment: Selectivity index, ratio of CC50 for African green monkey Vero cells to IC50 for inhibition of p37 in Ectromelia virus K1 infected in African green monkey Vero cells; assay type: toxicity; details: read-out: Ratio CC50/IC50
[3] = test system: p37 (Vaccinia virus Copenhagen); experiment: Selectivity index, ratio of CC50 for African green monkey Vero cells to IC50 for inhibition of p37 in Vaccinia virus Copenhagen infected in African green monkey Vero cells; assay type: toxicity; details: read-out: Ratio CC50/IC50
[4] = as §1; details: chlorocebus sabaeus, Vero cells; method in brief: as §2
cells [5] = assay type: cell-based; details: Cowpox virus, Vero, 96 h
cells [6] = assay type: cell-based; details: Ectromelia virus, Vero, 96 h

Compound | CC50 (Vero) [µM] | selectivity ratio [1] | selectivity ratio [2] | selectivity ratio [3] | CC50 [4] [µM] | IC50 (cells [5]) [µM] | IC50 (cells [6]) [µM]
CC12CC3CC(C)(C1)CC(NC(=O)c1ccc(C(F)(F)F)cc1)(C3)C2 | 20.5 | – | – | – | – | – | –
O=C(NNC(=O)C12CC3CC(CC(C3)C1)C2)c1ccc(C(F)(F)F)cc1 | – | > 57 | > 273 | > 255 | > 273 | 4.77 | 1
O=C(NNC1C2CC3CC1CC(Cl)(C3)C2)c1ccc(C(F)(F)F)cc1 (stereo not drawn) | – | 20.7 | 27.5 | 61 | ~215 | 10.4 | 7.8
O=C(NNC12CC3CC(CC(C3)C1)C2)c1ccc(C(F)(F)F)cc1 | – | – | – | – | 2.8 | – | –
C/C(=N\NC(=O)c1ccc(C(F)(F)F)cc1)C12CC3CC(CC(C3)C1)C2 | > 274 | > 23 | > 25 | > 26 | – | 11.9 | 10.9
CC12CC3CC(C1)CC(NC(=O)c1ccc(C(F)(F)F)cc1)(C3)C2 | > 296 | > 19 | > 72 | > 33 | – | 15.6 | 4.1
O=C(NNC1C2CC3CC(C2)CC1C3)c1ccc(C(F)(F)F)cc1 (stereo not drawn) | – | > 72 | > 118 | > 103 | > 296 | 4.06 | 2.5
O=C(NCC12CC3CC(CC(C3)C1)C2)c1ccc(Br)cc1 | 238 | – | 136 | 28 | – | – | 1.75
O=C(NC12CC3CC(CC(C3)C1)C2)c1ccc(C(F)(F)F)cc1 | > 309 | > 333 | > 628 | > 2320 | – | 0.928 | 0.492
CCC12CC3CC(C1)CC(C(=O)NNC(=O)c1ccc(C(F)(F)F)cc1)(C3)C2 | – | – | – | 3.75 | 47 | – | –
O=C(NC1C2CC3CC(C2)CC1C3)c1ccc(Br)cc1 (stereo not drawn) | > 299 | > 26.5 | > 61 | > 98 | – | 11.3 | 4.9
O=C(NNC(=O)c1ccc(C(F)(F)F)cc1)NC12CC3CC(CC(C3)C1)C2 | 94.3 | – | – | 2.6 | – | – | –
O=C(NC1C2CC3CC(C2)CC1C3)c1ccc(C(F)(F)F)cc1 (stereo not drawn) | > 309 | > 321 | > 543 | > 1430 | – | 0.96 | 0.569
O=C(NCC12CC3CC(CC(C3)C1)C2)c1ccc(C(F)(F)F)cc1 | > 296 | > 239 | – | > 1100 | – | 1.24 | –
CCC12CC3CC(C1)CC(NNC(=O)c1ccc(C(F)(F)F)cc1)(C3)C2 | – | – | – | 1.5 | 2.5 | – | –
CC12CC3CC(C)(C1)CC(C(=O)NNC(=O)c1ccc(C(F)(F)F)cc1)(C3)C2 | – | – | – | > 8.2 | > 254 | – | –
O=C(NN=C1C2CC3CC(C2)CC1C3)c1ccc(C(F)(F)F)cc1 | – | – | – | > 1.5 | > 297 | – | –
CN(C(=O)c1ccc(C(F)(F)F)cc1)C12CC3CC(CC(C3)C1)C2 | > 296 | > 9 | > 48 | > 61 | – | 32.9 | 6.17
CCC12CC3CC(C1)CC(NC(=O)c1ccc(C(F)(F)F)cc1)(C3)C2 | > 280 | > 25 | > 25 | > 68 | – | 11.1 | 11.1
CC(NNC(=O)c1ccc(C(F)(F)F)cc1)C12CC3CC(CC(C3)C1)C2 (racemic) | – | – | – | 27 | 14 | – | –
O=C(NN1C(=O)[C@@H]2[C@@H]3C=C[C@@H]([C@H]4C[C@@H]34)[C@@H]2C1=O)c1ccc(C(F)(F)F)cc1 [TECOVIRIMAT] | > 266 | > 50000 | > 33000 | > 100000 | – | 0.00532 | 0.00806
